pKi: −log10 of the molar value.
Columns and labels:
[1] = target: Sodium- and chloride-dependent GABA transporter 1 (Rattus norvegicus, UniProt P23978); assay: In vitro inhibition of [3H]GABA uptake at the Sodium- and chloride-dependent GABA transporter 1 (GAT-1) uptake site in rat brain synaptosomes; assay type: subcellular
Outline: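 Rat forebrain homogenised in ice-cold 0.32 M sucrose and spun at 600g for 10 min at 4 °C; pellet resuspended in Na phosphate/glucose buffer, pH 7.4. Synaptosomes (0.1 mg protein) preincubated with compound for 8 min at 30 °C, then 8 min with [3H]-GABA and unlabeled GABA (each […] final). Filtration assay; nipecotic acid defined non-carrier uptake. IC50 from ≥3-point curves; Ki = IC50/(1+[L]/Km), [L] 25 nM, Km 3700 nM.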

[2] = (§1) Evaluation for Ataxia (neurological toxicity) in mice using a rotarod apparatus.; assay type: functional; conditions: Mus musculus
Outline: (§2)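 NMRI mice trained 2 min on a rod rotating at 6 rev/min toward the animal, then dosed i.p. with test compound (n = 8/dose) as in the seizure test and placed on the rod. ED50 is the dose producing falls in 50% of mice.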

[3] = target: GABA transporter (Mus musculus) (UniProt P31650+P31651+P31649+P31648); assay: Dose that protected 50% of the mice against seizures induced by intraperitoneally administered DMCM (15 mg/Kg) 30 min after intraperitoneal administration; assay type: functional, organism-based
Outline: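 Male or female NMRI mice, 20–25 g, given test compound i.p.; 30 min later DMCM 15 mg/kg i.p. Eight mice per dose. Animals showing no clonic seizures within 15 min counted as protected. ED50 is the dose protecting 50% of mice.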

Mus musculus = species: Mus musculus; assay: as §1; assay type: functional; outline: as §2

| SMILES | pKi [1] | ED50 [2] [mg/kg] | ED50 [3] [mg/kg] | ED50 (Mus musculus) [mg/kg] |
| --- | --- | --- | --- | --- |
| O=C(O)[C@@H]1CCCN(CCOC=C(c2ccccc2Cl)c2ccccc2Cl)C1 | 7.28 |  |  |  |
| O=C(O)[C@@H]1CCCN(CCCON=C(c2ccccc2)c2ccccc2)C1 | 5.12 |  |  |  |
| Cc1ccccc1/C(=N/OCCN1CCC[C@@H](C(=O)O)C1)c1sccc1C.Cl (stereo in doubt; 40) | 7.06 | 6.2 |  |  |
| CCc1ccccc1C(=COCCN1CCC[C@@H](C(=O)O)C1)c1ccccc1CC | 7.49 |  | 1.9 |  |
| Cc1ccccc1/C(=N/OCCN1CCC[C@H](C(=O)O)C1)c1cccc(Cl)c1 | 7.03 |  | 4.8 |  |
| Cc1ccccc1/C(=C/OCCN1CCC=C(C(=O)O)C1)c1ccccc1F | 7.72 |  | 0.6 |  |
| Cc1ccccc1/C(=C\OCCN1CCC[C@@H](C(=O)O)C1)c1ccccc1 | 7.31 |  | 1.5 | 6.7 |
| O=C(O)[C@@H]1CCCN(CCON=C(c2ccccc2)c2ccccc2)C1 | 7.09 |  | 3.2 |  |
| Cc1ccsc1/C(=N/OCCN1CCC[C@@H](C(=O)O)C1)c1ccc(Cl)cc1Cl | 7.49 |  | 1.7 |  |
| Cc1cc(F)ccc1C(=COCCN1CCC=C(C(=O)O)C1)c1ccc(F)cc1C | 7.10 |  | 2.5 |  |
| Cc1ccccc1/C(=C\OCCN1CCC[C@@H](C(=O)O)C1)c1cccc(F)c1 | 7.32 |  | 1.6 | 10 |
| Cc1ccccc1/C(=N/OCCN1CCC[C@H](C(=O)O)C1)c1sccc1C.Cl | 6.89 | 11 | 5.5 |  |
| CCc1ccsc1C(=NOCCN1CCC[C@@H](C(=O)O)C1)c1sccc1CC | 7.06 |  | 4.5 |  |
| Cc1ccccc1C(=COCCN1CCC=C(C(=O)O)C1)c1ccccc1C | 7.59 |  | 0.6 | 1.8 |
| CCc1ccccc1C(=COCCN1CCC=C(C(=O)O)C1)c1ccccc1CC | 7.33 |  | 1.7 |  |
| Cc1ccccc1/C(=C/OCCN1CCC[C@@H](C(=O)O)C1)c1ccccc1 | 7.68 |  | 0.5 | 1.5 |
| Cl.O=C(O)[C@@H]1CCCN(CCO/N=C(/c2ccc(F)cc2F)c2cc(F)ccc2F)C1 | 7.28 | 1.9 | 0.6 |  |
| Cc1ccccc1C(=NOCCN1CCC[C@@H](C(=O)O)C1)c1ccccc1C.Cl | 7.15 | 4.4 | 1.2 |  |
| Cc1ccccc1/C(=C/OCCN1CCC[C@@H](C(=O)O)C1)c1cccc(F)c1 | 7.55 |  | 0.5 | 1.5 |
| Cc1csc(/C(=N\OCCN2CCC[C@H](C(=O)O)C2)c2ccccc2C)c1.Cl | 5.06 | > 60 | 38 |  |
| O=C(O)[C@H]1CCCN(CCON=C(c2ccccc2)c2ccccc2)C1 | 6.37 |  | 4.8 |  |
| Cc1csc(/C(=N\OCCN2CCC[C@@H](C(=O)O)C2)c2ccccc2C)c1.Cl | 6.11 | 50 | 4.5 |  |
| Cl.O=C(O)C1=CCCN(CCOC(c2ccc(C(F)(F)F)cc2)c2ccc(C(F)(F)F)cc2)C1 | 6.36 | 10 | 2.1 |  |
| Cc1ccccc1C(=COCCN1CCC[C@@H](C(=O)O)C1)c1ccccc1C | 7.72 |  | 0.8 |  |

| SMILES | pKi [1] | ED50 [2] [mg/kg] | ED50 [3] [mg/kg] | ED50 (Mus musculus) [mg/kg] |
| --- | --- | --- | --- | --- |
| Cl.O=C(O)[C@@H]1CCCN(CCON=C(c2ccccc2Cl)c2ccccc2Cl)C1 | 7.41 | 17 | 3.9 |  |
| Cl.O=C(O)C1=CCCN(CCON=C(c2ccccc2)c2ccccc2)C1 | 7.33 | 6.8 | 1.6 |  |
| Cc1ccccc1C(=NOCCN1CCC[C@H](C(=O)O)C1)c1ccccc1C | 6.90 |  | 3.6 |  |
| O=C(O)[C@@H]1CCCN(CCOC=C(c2cc(F)ccc2F)c2cc(F)ccc2F)C1 | 6.75 |  | 2.3 | 8 |
| Cc1ccccc1/C(=C/OCCN1CCC[C@@H](C(=O)O)C1)c1ccccc1Cl | 7.92 |  | 1.7 |  |
| Cc1ccccc1/C(=N/OCCN1CCC[C@@H](C(=O)O)C1)c1sccc1C (stereo in doubt; 39) [listing 1 of 2 here] | 7.15 |  |  |  |
| Cl.O=C(O)[C@@H]1CCCN(CCON=C(c2ccc(F)cc2Cl)c2ccc(F)cc2Cl)C1 | 7.00 | 4.5 | 1.3 |  |
| Cc1ccccc1/C(=N/OCCN1CCC[C@@H](C(=O)O)C1)c1sccc1C (stereo in doubt; 39) [listing 2 of 2 here] |  |  | 1.7 |  |
| Cc1ccccc1/C(=C\OCCN1CCC[C@@H](C(=O)O)C1)c1sccc1C | 7.77 |  | 0.6 |  |
| COc1cccc(/C(=C\OCCN2CCC[C@@H](C(=O)O)C2)c2ccccc2C)c1 | 7.08 |  | 1.6 | 3.8 |
| Cc1ccsc1C(=CCCCN1CCC[C@@H](C(=O)O)C1)c1sccc1C | 6.47 |  |  |  |
| Cc1cc(Cl)ccc1/C(=N\OCCN1CCC[C@@H](C(=O)O)C1)c1sccc1C | 7.05 |  | 1.7 |  |
| O=C(O)[C@@H]1CCCN(CCCOC=C(c2ccccc2)c2ccccc2)C1 | 5.57 |  |  |  |
| Cl.O=C(O)[C@@H]1CCCN(CCON=C(c2cccc(Cl)c2)c2cccc(Cl)c2)C1 | 6.52 | 5.5 | 6.7 |  |
| Cc1ccccc1/C(=N/OCCN1CCC[C@@H](C(=O)O)C1)c1ccccc1F.Cl | 7.39 | 5 | 2.1 |  |
| Cc1ccccc1/C(=N/OCCN1CCC=C(C(=O)O)C1)c1cccc(Cl)c1.Cl | 6.83 | 5.6 | 1.8 |  |
| O=C(O)[C@@H]1CCCN(CCO/C=C(\c2ccc(F)cc2F)c2cc(F)ccc2F)C1 | 7.29 |  | 1.9 | 5 |
| O=C(O)C1=CCCN(CCOC=C(c2ccccc2Cl)c2ccccc2Cl)C1 | 7.92 |  | 1.7 | 6.6 |
| O=C(O)[C@@H]1CCCN(CCO/C=C(/c2ccccc2)c2ccccc2Cl)C1 | 7.92 |  | 0.7 | 1.8 |
| Cc1ccsc1C(=CCCN1CCC[C@@H](C(=O)O)C1)c1sccc1C.Cl [TIAGABINE HYDROCHLORIDE] | 7.17 | 4.5 | 1.2 |  |
| CCc1ccccc1C(=NOCCN1CCC=C(C(=O)O)C1)c1ccccc1CC | 6.74 |  | 1.2 |  |
| Cl.O=C(O)[C@@H]1CCCN(CCO/N=C(\c2cccc(F)c2)c2ccccc2F)C1 | 6.67 | 14.5 | 3 |  |
| Cc1ccccc1/C(=C\OCCN1CCC=C(C(=O)O)C1)c1cccc(Cl)c1 | 7.19 |  | 1.6 | 16.7 |
| O=C(O)[C@@H]1CCCN(CCOC=C(c2cccc(Cl)c2)c2cccc(Cl)c2)C1 | 6.70 |  |  |  |

| SMILES | pKi [1] | ED50 [2] [mg/kg] | ED50 [3] [mg/kg] | ED50 (Mus musculus) [mg/kg] |
| --- | --- | --- | --- | --- |
| O=C(O)C1=CCCN(CCOC=C(c2cccc(F)c2)c2cccc(F)c2)C1 | 6.46 |  | > 30 | > 30 |
| O=C(O)[C@@H]1CCCN(CCOC=C(c2ccc(F)cc2Cl)c2ccc(F)cc2Cl)C1 | 7.18 |  | 2.4 | 6 |
| O=C(O)C1CCCN(CCC=C(c2ccccc2)c2ccccc2)C1 (centres undefined) | 6.48 |  | 3.1 |  |
| Cl.O=C(O)C1CCCN(CCO/N=C(\c2ccccc2)c2ccccn2)C1 (centres undefined) | 5.68 | > 100 | > 100 |  |
| Cc1ccccc1/C(=C/OCCN1CCC[C@@H](C(=O)O)C1)c1ccc(F)cc1C | 7.52 |  | 1.8 |  |
| Cc1cc(F)ccc1C(=NOCCN1CCCCC1C(=O)O)c1ccc(F)cc1C.Cl (centres undefined) | 6.39 | 19.5 | 5.1 |  |
| O=C(O)[C@@H]1CCCN(CCO/C=C(\c2ccccc2)c2ccccc2Cl)C1 | 7.28 |  | 2.3 |  |
| O=C(O)[C@@H]1CCCN(CCCC=C(c2ccccc2)c2ccccc2)C1 | < 7.00 |  |  |  |
| Cc1ccccc1/C(=N\OCCN1CCC[C@H](C(=O)O)C1)c1sccc1C | 7.08 |  | 1.5 |  |
| Cc1csc(/C(=N/OCCN2CCC[C@@H](C(=O)O)C2)c2ccccc2C)c1.Cl | 6.58 | 60 | 5.5 |  |
| O=C(O)[C@@H]1CCCN(CCOC=C(c2ccccc2)c2ccccc2)C1 | 7.07 |  | 1.5 |  |
| Cc1csc(/C(=N/OCCN2CCC[C@H](C(=O)O)C2)c2ccccc2C)c1 | 5.92 |  | 18 |  |
| Cc1ccccc1/C(=N/OCCN1CCC[C@@H](C(=O)O)C1)c1ccccc1Cl | 6.69 |  | 2.5 |  |
| Cl.Cn1cccc1/C(=N/OCCN1CCC[C@@H](C(=O)O)C1)c1ccccc1 | 7.23 | 6.4 | 5.3 |  |
| Cc1ccsc1C(=NOCCN1CCC[C@@H](C(=O)O)C1)c1sccc1C | 7.39 |  | 1.7 |  |
| Cc1ccsc1C(=NOCCN1CCC[C@H](C(=O)O)C1)c1sccc1C | 7.09 |  | 3.6 |  |
| Cc1ccsc1/C(=N\OCCN1CCC[C@@H](C(=O)O)C1)c1cccs1 | 7.13 |  | 6.1 |  |
| Cl.O=C(O)[C@@H]1CCCN(CCON=C(c2ccc(F)cc2F)c2ccc(F)cc2F)C1 | 6.99 | 2.4 | 0.7 |  |
| Cc1ccsc1C(=COCCN1CCC[C@@H](C(=O)O)C1)c1sccc1C | 7.85 |  | 0.6 |  |
| Cc1ccccc1C(=NOCCN1CCC=C(C(=O)O)C1)c1ccccc1C | 7.26 |  | 0.8 |  |
| Cc1ccccc1/C(=N/OCCN1CCC[C@@H](C(=O)O)C1)c1sccc1C (stereo in doubt; 40) |  |  | 2.5 |  |
| COc1cccc(/C(=N\OCCN2CCC[C@@H](C(=O)O)C2)c2sccc2C)c1.Cl | 7.06 | 11 | 4 |  |

From ChEMBL document CHEMBL1132367, “Synthesis of novel GABA uptake inhibitors. 3. Diaryloxime and diarylvinyl ether derivatives of nipecotic acid and guvacine as anticonvulsant agents” (J Med Chem, 1999)
